Among all 330,000 compounds or so, about 1,000 (0.3%) were called active. This is one part of a sample in which actives are shown more often than they occur.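 Rule for the calls: active = activity change at or below -40% at 20 µM; inactive = the rest.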

Sequence of Apoptotic protease-activating factor 1 (Homo sapiens) (O14727 whole entry, looked up): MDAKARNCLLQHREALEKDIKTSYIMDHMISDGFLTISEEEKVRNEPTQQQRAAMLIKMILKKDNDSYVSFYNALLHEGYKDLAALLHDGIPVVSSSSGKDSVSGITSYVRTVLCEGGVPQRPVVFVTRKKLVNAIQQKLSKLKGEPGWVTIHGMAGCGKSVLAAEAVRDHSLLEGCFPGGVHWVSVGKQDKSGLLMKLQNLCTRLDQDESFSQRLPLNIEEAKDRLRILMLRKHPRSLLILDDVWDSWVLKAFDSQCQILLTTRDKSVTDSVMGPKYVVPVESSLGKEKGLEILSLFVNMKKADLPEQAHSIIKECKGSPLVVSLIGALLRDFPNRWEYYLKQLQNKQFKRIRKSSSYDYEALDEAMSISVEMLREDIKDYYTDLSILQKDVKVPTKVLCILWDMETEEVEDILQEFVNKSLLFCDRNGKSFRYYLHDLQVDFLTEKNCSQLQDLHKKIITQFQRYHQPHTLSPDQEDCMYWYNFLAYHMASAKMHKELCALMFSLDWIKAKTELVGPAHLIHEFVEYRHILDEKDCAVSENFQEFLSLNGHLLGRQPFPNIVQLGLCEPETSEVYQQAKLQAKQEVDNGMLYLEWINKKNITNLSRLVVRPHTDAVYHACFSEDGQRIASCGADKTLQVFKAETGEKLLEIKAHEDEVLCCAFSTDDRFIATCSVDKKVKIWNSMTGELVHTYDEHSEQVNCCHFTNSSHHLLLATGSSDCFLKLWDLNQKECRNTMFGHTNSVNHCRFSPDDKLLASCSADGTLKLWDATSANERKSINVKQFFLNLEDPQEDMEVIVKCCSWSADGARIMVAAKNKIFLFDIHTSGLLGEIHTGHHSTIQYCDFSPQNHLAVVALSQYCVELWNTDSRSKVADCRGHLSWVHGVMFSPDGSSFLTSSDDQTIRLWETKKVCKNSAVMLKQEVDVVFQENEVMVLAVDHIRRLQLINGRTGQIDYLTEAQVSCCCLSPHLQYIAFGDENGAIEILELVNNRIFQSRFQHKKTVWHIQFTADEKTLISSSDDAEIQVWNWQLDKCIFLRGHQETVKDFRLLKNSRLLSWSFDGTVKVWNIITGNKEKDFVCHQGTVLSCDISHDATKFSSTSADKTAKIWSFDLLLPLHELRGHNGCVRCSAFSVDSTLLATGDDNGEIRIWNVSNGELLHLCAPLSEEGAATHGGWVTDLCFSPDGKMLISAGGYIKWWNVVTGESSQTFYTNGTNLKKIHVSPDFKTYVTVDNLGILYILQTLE

The target in this assay is Apoptotic protease-activating factor 1 (Homo sapiens) (UniProt O14727). The experiment in a line: enhancers of Apaf-1-driven caspase-3 activation – biochemical, DEVD-Rh110 fluorescence, uHTS, primary screen (AID 489031). As to conditions: Apaf-1 apoptosome caspase-3 activation, at 20 µM, stronger effect = lower value. The essentials:
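system = biochemical Apaf-1 apoptosome reconstitution | buffer or medium = 20 mM HEPES pH 7.5 with CHAPS, BSA | also added = dATP and cytochrome c as apoptosome triggers, (Z-DEVD)2-Rh110 substrate | incubation = 30 min compound preincubation and 50 min reaction, both room temperature | measured by = fluorescence, 540 nm emission, 480 nm excitation | read-out basis = Caspase-3 cleavage activity downstream of Apaf-1 activation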
On to `O=C(CSc1ccc(-c2ccc(-n3cccn3)cc2)nn1)Nc1ccc([N+](=O)[O-])cc1`, for which the activity change, negative = activation is -70.1% (active).

As to `CCn1cc(CN2CCC(C(=O)Nc3cccc(-c4cccc(Cl)c4)c3)CC2)c(C)n1`, the activity change, negative = activation was 40.5% (inactive).

Consider `c1ccc(C[C@H]2CNCCN2CCC23CC4CC(CC(C4)C2)C3)cc1`, for which the activity change, negative = activation was 47.5% (inactive).

As for `Cc1nn(CC(=O)Nc2ccc(C#N)cc2)c(C)c1[N+](=O)[O-]`, the activity change, negative = activation is -116% (active).

With `CCN(CC)CCOc1ccc2c(c1)C(=NNC(=O)c1ccccn1)c1cc(OCCN(CC)CC)ccc1-2`, the activity change, negative = activation was 52.5% (inactive).

As to `Cc1[nH][nH]c(=O)c1C(c1ccc(-c2ccc(Cl)cc2)o1)c1c(C)[nH][nH]c1=O`, the activity change, negative = activation was 85.8% (inactive).

In the case of `CCOc1c(Br)cc(/C=C2\C(=O)N(CCC#N)N=C2C)cc1OC`, the activity change, negative = activation was 75.9% (inactive).

`COc1ccc(/C=C2/C(=O)N(c3ccccc3)N=C2C)c(OC)c1`: the activity change, negative = activation is 80.1% (inactive).

As to `CCCCNC(=O)C(C)N(CCN(C)C)C(=O)CCCN1C(=O)NC(c2ccc(Cl)cc2)C(C(=O)OCc2ccccc2)=C1C` (stereo not drawn), the activity change, negative = activation is 57.1% (inactive).

On to `CCOCCCNC(=O)c1c[nH]c2cc(C)ccc2c1=O`, for which the activity change, negative = activation was -152% (active).

`O=C(CSc1nc2ccccc2c(=O)[nH]1)Nc1nc(-c2ccc(Br)cc2)cs1`: the activity change, negative = activation is -74% (active).

For `CN(C)S(=O)(=O)c1ccc2oc(SCC(=O)Nc3ccccc3F)nc2c1`, the activity change, negative = activation is 61.1% (inactive).

With `CCOc1ccc(N=C2NC(=O)S/C2=C\c2ccc(O)cc2)cc1`, the activity change, negative = activation is -72% (active).

With `COc1cccc(-c2sc3ccc(OC)cc3c2-c2ccc(OCCN3CCCCC3)cc2)c1`, the activity change, negative = activation is 61.8% (inactive).

Turning to `N#Cc1c(N2CCCCC2)nc(N)c2c(N)nc(SCC(=O)O)cc12`, the activity change, negative = activation was 96% (inactive).

Regarding `O=C1NNC(c2ccccc2)=N/C1=C\c1ccc(Cl)cc1`, the activity change, negative = activation is 50.6% (inactive).

In the case of `COc1ccccc1C1C(C#N)=C(N)Oc2c1c(-c1ccccc1)nn2-c1ccccc1` (stereo not drawn), the activity change, negative = activation was 42.2% (inactive).

On to `Cc1ccc(Nc2nc(CSc3nnc(-c4ccncc4)n3-c3ccccc3C)cs2)cc1`, for which the activity change, negative = activation is -54.9% (active).

Consider `Oc1ccc(N=Cc2sc3ccccc3c2Cl)cc1`, for which the activity change, negative = activation was 64.8% (inactive).

Take `Oc1c(C=Nc2cccc3nsnc23)ccc2ccccc12`: the activity change, negative = activation was 95.8% (inactive).

In the case of `Cc1cc(N2CCCC2)ccc1NC(=O)COc1ccc(Cl)cc1`, the activity change, negative = activation is 62.2% (inactive).

For the compound `COc1ccc(C2c3ccc(O)cc3Oc3ncn(CCCO)c(=N)c32)cc1OC` (stereo not drawn), the activity change, negative = activation is -43.4% (active).

As to `CC(C)n1cnc2c(NCc3ccccc3)cc(OCC3CCN(C)CC3)cc21`, the activity change, negative = activation was 96.4% (inactive).

As to `Nc1cc(C(F)(F)F)ccc1N1CCOCC1`, the activity change, negative = activation was -185% (active).

For the compound `C/C(=N\NC(=O)CNc1cccc2ccccc12)c1ccc(Br)s1`, the activity change, negative = activation is 90.2% (inactive).

`Cc1ccc(C(=O)N/N=C\c2cc(Br)c(Br)o2)cn1`: the activity change, negative = activation is 75.4% (inactive).

`COc1cccc(C(=O)Nc2ccc(N3CCCC3)cc2)c1`: the activity change, negative = activation was -89.7% (active).

Consider `O=C(N/N=C\c1cccnc1)c1cc(-c2ccccc2)nc2c(Cl)cccc12`, for which the activity change, negative = activation is 40.1% (inactive).

With `c1ccc2c(CCN3CCNC[C@H]3Cc3cccc4ccccc34)cccc2c1`, the activity change, negative = activation is 67% (inactive).

For the compound `C#CCOCCOCCOCCNc1nc(N2CCN(C(=O)CCCCCCCCCCNC(=O)[C@H](CCCCN)n3cc(C)nn3)CC2)nc(N2CCN(C(=O)CCCCCCCCCCNC(=O)[C@H](CO)n3cc(CCCSC)nn3)CC2)n1`, the activity change, negative = activation is 59.7% (inactive).

For `COc1ccccc1OCC(=O)Nc1c2c(nn1-c1ccc(F)cc1)CS(=O)(=O)C2`, the activity change, negative = activation is -88% (active).

On to `CCCCN(CCCC)CCC(O)c1cc2c(Cl)cc(Cl)cc2c2cc(C(F)(F)F)ccc12` (stereo not drawn), for which the activity change, negative = activation was 48.9% (inactive).

Take `O=c1[nH]c2c(c(=O)n1Cc1ccccc1)CCC2`: the activity change, negative = activation was -300% (active).

As to `COc1ccc2c(c1)CCNC2Cc1ccc(OC)c(O)c1` (stereo not drawn), the activity change, negative = activation was -42.7% (active).

For `CC(NC(=O)c1ccccc1SCC(=O)N1CCCC1)c1ccccc1` (stereo not drawn), the activity change, negative = activation is 41.6% (inactive).

As to `COCC(C)OC(=O)c1c(N)n(CCCN2CCOCC2)c2nc3ccccc3nc12` (stereo not drawn), the activity change, negative = activation is 50.9% (inactive).

For the compound `CC1CC(=S)Nc2ccccc2N1Cc1ccccc1` (stereo not drawn), the activity change, negative = activation was 41.4% (inactive).

Regarding `O=[N+]([O-])c1ccc2nc(-c3ccccn3)[nH]c2c1`, the activity change, negative = activation was -143% (active).

For `CCc1nn(CCCN2CCN(c3cccc(Cl)c3)CC2)c(=O)n1CCOc1ccccc1`, the activity change, negative = activation is 23.5% (inactive).

Turning to `CC(C)CC[n+]1ccn(C2=C([O-])c3ccccc3C(=O)/C2=N\S(=O)(=O)c2ccccc2)c1`, the activity change, negative = activation is 55.3% (inactive).

`C=CC1=C(C(=O)O)N2C(=O)[C@@H](NC(=O)/C(=N/OCC(=O)O)c3csc(N)n3)[C@H]2SC1`: the activity change, negative = activation was -112% (active).

In the case of `CN1CCN(c2ccccc2NC(=O)COc2ccc(C3CCCCC3)cc2)CC1`, the activity change, negative = activation is 43.6% (inactive).

Take `CC(C)Cn1c(N)c(C(=O)NCc2cccs2)c2nc3ccccc3nc21`: the activity change, negative = activation was 63.4% (inactive).

Values taken from PubChem BioAssay AID489031 (Sanford-Burnham Center for Chemical Genomics, 2010).
